22 sequences from the EternaBench riboswitch data can be followed below.

This data set concerns MS2 coat protein. Put plainly: apparent Kd, MS2 coat protein; higher = weaker binding; RNA-MaP array; tryptophan 2.4 mM where present. A digest of the protocol: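 Apparent Kd: the median of filtered binding-curve fits from single clusters. Designs were transcribed on Illumina sequencing-chip clusters by stalled E. coli RNA polymerase and titrated with SNAP-549-labelled MS2 coat protein from 0.7 or 1.5 nM, doubling to 3 µM, in 100 mM Tris-HCl pH 7.5, 80 mM KCl, 4 mM MgCl2, BSA, DTT, yeast tRNA and Tween-20. Each series ran without and then with constant ligand, and green signal was normalised to red-channel RNA signal and control-cluster median Fmax.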

[1] abbreviates: designed as: OFF switch for tryptophan, no ligand.
[2] abbreviates: ligand present: tryptophan, designed as: OFF switch for tryptophan.
Where [3] appears, read: designed as: ON switch for tryptophan, no ligand.
Setting [4] is: ligand present: tryptophan, designed as: ON switch for tryptophan.

Usually apparent Kd stands for a dissociation constant that holds for the conditions of the assay.

In the case of “AAUGAGUGGUGGUCAAACAUGGGUGAUCAACGAGGACCGGUACGGCCGCCACUCGAUAACAUGAGGAUCACCCAUGUAAUAAUAA”, the “apparent Kd” value reads like this: under setting [1], 234 nM; under setting [2], 202 nM.
“GCUAGGUCAUCGGCCGCCACUAACGAUGGCUCCGACAUGAGGAUCACCCAUGUGCCACAUGCGCAUAGGACCGGGAUGACCUAGC”: the “apparent Kd” value reads like this: under setting [3], 18.5 nM; under setting [4], 14.3 nM.
As for “ACUACAAAGUAGUAUAUACGAAAGUAUAGACGAGGACCGGUACGGCCGCCACUCGGUACCGGAAACACAUGAGGAUCACCCAUGU”, the “apparent Kd” value under setting [1] turned out to be 20.6 nM and the “apparent Kd” value under setting [2] is 17.6 nM.
On to “GAGUAGAGGACGGCCGCCACUAAACAUGAGGAUCACCCAUGUCGUGAUCCGUUACCUAGGGUAGAUAGGACCGGGUCAUGUAGUC”, for which the “apparent Kd” value under setting [1] amounted to 59.3 nM and the “apparent Kd” value under setting [2] is 45.9 nM.
Regarding “AUUAAGGAUAUAUAGAAGGCGGAGAAGAGACGAGGACCGGUACGGCCGCCACUCGUGUUAGUUAACAUGAGGAUCACCCAUGUAA”, the “apparent Kd” value runs as follows: under setting [3], 80.6 nM; under setting [4], 18.7 nM.
For the sequence “AAAACAUGAGGAUCACCCAUGUACAUGGGUCGAGGACCGGUACGGCCGCCACUCGCCGCCCGCCCGCCCGCCACCUCUCCCGCCC”, the “apparent Kd” value is, setting by setting: under setting [3], 69.9 nM; under setting [4], 66.2 nM.
The corresponding values for “AGAGCAUUGACGGCCGCCACUCGUGUCACAUGAGGAUCACCCAUGUGACGGGUGAUCGCCCGGUUGAGGACCGGGUCAAUGCUCA” are 9.69 nM and 11.4 nM.
With “UACUUGCUGACGGCCGCCACUAGUACAUGAGGAUCACCCAUGUACGGUCGCCCGGUGUGAUCCACUAGGACCGGGUCAGCAAGAU”, the “apparent Kd” value under setting [1] was determined as 38.3 nM and the “apparent Kd” value under setting [2] was 124 nM.
The corresponding values for “AUAACGAGUGGUGGAAUACAUGGGUGAUAACGAGGACCGGUACGGCCGCCACUCGAUAACAUGAGGAUCACCCAUGUAAUAAUAA” are 161 nM and 31.1 nM.
“AAUCAUGAAAACAUGACAUGAGGAUCACUCCGAGGACCGGUACGGCCGCCACUCGCGAGGAGGCACAUGAGGAUCACCCAUGUUA”: the “apparent Kd” value reads like this: under setting [3], 69 nM; under setting [4], 82.7 nM.
As to “GACUAUAUGAUAUGUCAGAAAUCCUCGAAACGAGGACCGGUACGGCCGCCACUCGAGUGAUAAACAUGAGGAUCACCCAUGUAAA”, the “apparent Kd” value under setting [1] was 22.5 nM and the “apparent Kd” value under setting [2] worked out at 51.9 nM.
With “GUGCCGCAUUCACAUGAGGAUCACCCAUGUCGAGGACCGGUACGGCCGCCACUCGACGUGCUUACAGGUCCUUUACGGCCCAAUA”, the “apparent Kd” value by setting is: under setting [1], 38.1 nM; under setting [2], 18.8 nM.
In the case of “GCUGUGAAGUCGGCCGCCACUGGUUAGUUUUACCUCAUGUAACAUGAGGAUCACCCAUGUAAUUUCAGGACCGGGACAACAGCAA”, the “apparent Kd” value was 278 nM under setting [1] and 852 nM under setting [2].
As to “CGAGUAGGUUCAAUCGAAUAACGGUUUUCGCGAGGACCGGUACGGCCGCCACUCGUGUGAUAUCACACAUGAGGAUCACCCAUGU”, the “apparent Kd” value by setting is: under setting [3], 45 nM; under setting [4], 33.8 nM.
Turning to “ACAUGAGGAUCACCCAUGUUAAACAGGGUGCGAGGACCGGUACGGCCGCCACUCGGACAUUAUUACGAGUGAAUGGCAACGAUGU”, the “apparent Kd” value is 15.8 nM under setting [1] and 15.4 nM under setting [2].
In the same order, the values of “GGCACAUAGUCGGCCGCCACUAGAUUUUAGUGGAAUAACAUGAGGAUCACCCAUGUAUUUGGGACUAGGACCGGGACUAUGUGCC” are 32.8 nM and 22.2 nM.
Turning to “AUGCAGAACACGGCCGCCACUCCAUGUAUACAUGAGGAUCACCCAUGUAAUUUGUAUUUUUUAUAGAGGACCGGGUGAAAUGCAA”, the “apparent Kd” value was found to be 33.5 nM under setting [3] and 18.2 nM under setting [4].
In the same order, the values of “ACAUGAGGAUCACCCAUGUCAUGAGGUUCACGAGGACCGGUACGGCCGCCACUCGACAUGAGGGUCACCCGUGAACGGAACACCC” are 14.8 nM and 20 nM.
In the same order, the values of “ACGUUUUAGUCGGCCGCCACUGAUCUCAUGUUCAACAUGAGGAUCACCCAUGUACCUUUUUUUAUCAGGACCGGGACGUAAUAGA” are 329 nM and 62.3 nM.
With “GAAUAAGAAUCGGCCGCCACUCACAUGAGGAUCACCCAUGUACAUGAGGAACAUGAAAAUCACCCGAGGACCGGGAUAUAUGUUC”, the “apparent Kd” value came to 70 nM under setting [1] and 66.9 nM under setting [2].
Regarding “CUACAUUUGUAGAAACCGGUCAACAUUAUUCGAGGACCGGUACGGCCGCCACUCGUAUAAUUUAAUACAUGAGGAUCACCCAUGU”, the “apparent Kd” value is, setting by setting: under setting [3], 14.6 nM; under setting [4], 15.9 nM.
The corresponding values for “CUACAUUUGUAGAAACCGGUCAACAUUAUUCGAGGACCGGUACGGCCGCCACUCGUAUCAUUUGAUACAUGAGGAUCACCCAUGU” are 19.2 nM and 22.6 nM.
